Results on 23 compounds are retold here after ChEMBL document CHEMBL1123131, “Examination of a series of 8-[3-[bis(4-fluorophenyl)amino]propyl]-1-aryl-1,3,8- triazaspiro[4.5]decan-4-ones as potential antipsychotic agents” (J Med Chem, 1985).

SMILES strings stand for the structures. A value given as a limit tells only on which side of the number the result lay.

The subject of experiment [1] is Mus musculus. The experiment is described as follows: Antipsychotic activity using locomotor activity (LMA)-inverted screen test in mice (i.p. admin.). The class given is functional. The following applies: ip, read-out: MED. The gist of the method:
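Unfasted male Swiss-Webster mice, 20–30 g, nine per dose; ip 1 h before testing in 0.2% methocel, 10 mL/kg; 10, 30, 100 mg/kg, three replicates. Inverted-screen falloff over 60 s, then photocell locomotion for 60 min versus vehicle. MED = lowest dose giving >60% locomotor inhibition with <60% falloff.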

Experiment [2] deals with Rattus norvegicus. The experiment can be described thus: The compound was tested (after peroral administration) for its ability to induce catalepsy in rats. It counts as functional. The following applies: po. The gist of the method:
(§1)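 Fasted male Long-Evans hooded rats, 180–220 g, used once; oral intubation, suspended in 0.2% methylcellulose if insoluble. At least three doses, eight rats per dose. Forepaws placed on a horizontal rod 11.5 cm high, read every 30 min for 1 h then hourly to 6 h, 24 h if needed. Partial scores summed; ED50 by nonlinear regression.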

The species named for experiment [3] is Rattus norvegicus. The experiment can be described thus: Activity against the suppression of high base line self stimulation with electrodes in the medial forebrain of the posterior hypothalamus of male hooded rats (Peroral admin.). The class given is functional. As to conditions: po. The gist of the method: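 Male hooded rats with electrodes in the medial forebrain bundle of the posterior hypothalamus; rapid high base-line self-stimulation rates served as base lines. Oral dosing, behaviour recorded continuously on cumulative recorders. Active if base-line rate was reduced by 50% for 1.5 h or more. Four rats per dose; ED50 by computer analysis (linear regression from doses bracketing the ED50).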

Experiment [4] can be described thus: The compound was tested for its ability to induced catalepsy in squirrel monkeys. The class given is functional. The gist of the method: (§2)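 Adult squirrel monkeys, 600–1000 g, fasted overnight, oral dosing with at least 1 week between dosings. Observed hourly for at least 6 h and at 24 h. Four animals per dose, at least three doses; ED50 by nonlinear regression for quantal data.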

The nature of experiment [5]: The compound was tested for inhibition of sidman avoidance in squirrel monkeys. The class given is functional. The gist of the method: (§3)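 Mature male Long-Evans rats or squirrel monkeys trained on a modified Sidman avoidance lever schedule with 0.5-s shock; 6-h sessions, given orally. Response expressed as % inhibition of nondrug avoidance responding, each animal its own control. At least three doses, four animals each, sessions at least 1 week apart; ED50 by nonlinear regression.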

Experiment [6] can be described thus: Minimal effective dose required for signs of EPS in cebus monkeys. The class given is functional. The following applies: read-out: MED.
The species entered for experiment [7] is Rattus norvegicus. The experiment can be described thus: The compound was tested for its ability to induced catalepsy in rats. The class given is functional. The gist of the method:
as §1

The species entered for experiment [8] is Rattus norvegicus. The experiment can be described thus: The compound was tested for inhibition of sidman avoidance in rat. It counts as functional. The gist of the method: as §3
Experiment [9] can be described thus: The compound was tested (after peroral administration) for its ability to induced catalepsy in squirrel monkeys. The class given is functional. As to conditions: po. The gist of the method: as §2
Experiment [10] has as its target T1, Adrenergic receptor alpha-1 (Rattus norvegicus, UniProt P15823+P23944+P43140).
T1 sequence (P15823 whole entry): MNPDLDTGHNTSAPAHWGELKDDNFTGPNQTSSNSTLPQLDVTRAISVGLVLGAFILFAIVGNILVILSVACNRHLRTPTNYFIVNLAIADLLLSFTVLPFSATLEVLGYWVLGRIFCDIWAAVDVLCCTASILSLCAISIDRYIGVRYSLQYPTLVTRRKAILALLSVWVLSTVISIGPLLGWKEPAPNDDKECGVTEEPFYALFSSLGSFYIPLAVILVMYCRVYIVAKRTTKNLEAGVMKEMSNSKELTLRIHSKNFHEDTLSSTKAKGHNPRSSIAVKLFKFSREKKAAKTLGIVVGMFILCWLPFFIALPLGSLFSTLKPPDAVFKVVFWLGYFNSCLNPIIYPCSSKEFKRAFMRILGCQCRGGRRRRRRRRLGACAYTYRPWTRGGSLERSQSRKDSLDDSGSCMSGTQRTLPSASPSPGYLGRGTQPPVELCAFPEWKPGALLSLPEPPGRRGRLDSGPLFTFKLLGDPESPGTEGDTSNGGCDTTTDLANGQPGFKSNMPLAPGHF
T1 sequence (P23944 whole entry): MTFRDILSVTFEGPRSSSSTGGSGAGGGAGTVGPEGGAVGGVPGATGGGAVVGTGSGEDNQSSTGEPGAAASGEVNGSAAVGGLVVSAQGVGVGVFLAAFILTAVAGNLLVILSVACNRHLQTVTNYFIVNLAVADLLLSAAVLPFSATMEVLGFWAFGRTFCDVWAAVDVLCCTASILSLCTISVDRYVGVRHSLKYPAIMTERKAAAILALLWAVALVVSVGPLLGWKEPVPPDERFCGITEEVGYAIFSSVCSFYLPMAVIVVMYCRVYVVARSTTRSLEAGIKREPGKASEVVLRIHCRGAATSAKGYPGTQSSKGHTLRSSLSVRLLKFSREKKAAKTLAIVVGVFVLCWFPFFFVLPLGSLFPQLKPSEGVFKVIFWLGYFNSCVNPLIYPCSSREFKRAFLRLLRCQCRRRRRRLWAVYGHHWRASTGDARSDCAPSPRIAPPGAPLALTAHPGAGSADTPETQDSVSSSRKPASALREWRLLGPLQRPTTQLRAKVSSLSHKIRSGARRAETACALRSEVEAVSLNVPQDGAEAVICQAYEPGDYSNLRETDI
T1 sequence (P43140 whole entry): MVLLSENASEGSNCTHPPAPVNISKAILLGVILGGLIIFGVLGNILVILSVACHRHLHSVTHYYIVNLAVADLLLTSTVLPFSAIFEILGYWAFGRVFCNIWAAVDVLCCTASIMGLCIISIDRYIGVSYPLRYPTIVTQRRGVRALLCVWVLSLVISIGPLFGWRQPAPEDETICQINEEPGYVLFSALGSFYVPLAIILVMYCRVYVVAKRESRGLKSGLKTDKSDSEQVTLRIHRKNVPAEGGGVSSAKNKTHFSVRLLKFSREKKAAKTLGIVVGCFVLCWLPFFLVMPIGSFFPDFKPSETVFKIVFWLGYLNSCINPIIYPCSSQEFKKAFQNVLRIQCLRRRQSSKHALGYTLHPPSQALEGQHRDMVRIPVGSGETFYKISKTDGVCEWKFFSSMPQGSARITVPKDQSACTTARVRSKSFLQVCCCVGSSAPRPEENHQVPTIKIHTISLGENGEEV

Experiment [11] is described as follows: Minimal effective dose (after peroral administration) required for signs of EPS in cebus monkeys. It counts as functional. As to conditions: po; read-out: MED.
The target in experiment [12] is Muscarinic acetylcholine receptor. The experiment is described as follows: The compound was tested for inhibition of [3H]QNB binding to Muscarinic acetylcholine receptor. The class given is protein assay.
Experiment [13] has as its system Rattus norvegicus. The experiment can be described thus: The compound was tested (after peroral administration) for inhibition of sidman avoidance in rat. The class given is functional. As to conditions: po. The gist of the method: as §3
The nature of experiment [14]: The compound was (after peroral administration) tested for inhibition of sidman avoidance in squirrel monkeys. It counts as functional. As to conditions: po. The gist of the method: as §3

With `O=C1NCN(c2cccc(F)c2)C12CCN(CCCN(c1ccc(F)cc1)c1ccc(F)cc1)CC2`, the minimal effective dose in experiment [1] stood at 30 mg/kg. Besides, the ED50 – broadly, the dose at which the effect has come halfway, by size or by number of responders – in experiment [2] was 4.1 mg/kg; in experiment [3], 0.78 mg/kg.
For `CN1CN(c2ccc(F)cc2)C2(CCN(CCCN(c3ccc(F)cc3)c3ccc(F)cc3)CC2)C1=O` the same measures were no more than 10 mg/kg, 54 mg/kg and 0.96 mg/kg.
For `O=C(CCCN1CCC2(CC1)C(=O)NCN2c1ccccc1)c1ccc(F)cc1` [SPIPERONE] the same measures were less than 10 mg/kg, 10.8 mg/kg and 1.28 mg/kg.
With `Cc1ccc(N2CNC(=O)C23CCN(CCCN(c2ccc(F)cc2)c2ccc(F)cc2)CC3)cc1`, in [1], the minimal effective dose was no more than 10 mg/kg. In addition, the 50% effective dose (ED50) in [3] was greater than 16 mg/kg.
As for `O=C(CCCN1CCC(O)(c2ccc(Cl)cc2)CC1)c1ccc(F)cc1` [HALOPERIDOL], the ED50 in experiment [4] amounted to 2 mg/kg; in [5] it was 0.26 mg/kg; in [7], 0.47 mg/kg; in experiment [8] it was 0.3 mg/kg; in [2], 0.1 mg/kg; in experiment [3], 0.14 mg/kg. The minimal effective dose in [1] and in experiment [6] was 0.3 mg/kg throughout.
As to `O=C1N(CC2CC2)CN(c2ccccc2)C12CCN(CCCN(c1ccc(F)cc1)c1ccc(F)cc1)CC2`, the minimal effective dose in experiment [1] is 30 mg/kg. In addition, the ED50 in experiment [2] amounted to 200 mg/kg; in experiment [3], 8.39 mg/kg.
In the same order, the values of `O=C1NCN(c2ccc(F)cc2)C12CCN(CCCN(c1ccc(F)cc1)c1ccc(F)cc1)CC2` are no more than 10 mg/kg, 4.5 mg/kg and 0.55 mg/kg.
In the same order, the values of `CCN(CC)CCN1CN(c2ccccc2)C2(CCN(CCCN(c3ccc(F)cc3)c3ccc(F)cc3)CC2)C1=O` are no more than 10 mg/kg, 138 mg/kg and 5.65 mg/kg.
For `C=CCN1CN(c2ccccc2)C2(CCN(CCCN(c3ccc(F)cc3)c3ccc(F)cc3)CC2)C1=O` the same measures were no more than 10 mg/kg, 22 mg/kg and 1.06 mg/kg.
In the case of `O=C1N(Cc2ccccc2)CN(c2ccccc2)C12CCN(CCCN(c1ccc(F)cc1)c1ccc(F)cc1)CC2`, the minimal effective dose in experiment [1] was greater than 100 mg/kg.
On to `O=C1N(CO)CN(c2ccccc2)C12CCN(CCCN(c1ccc(F)cc1)c1ccc(F)cc1)CC2`, for which the minimal effective dose in [1] is less than 10 mg/kg. Further, the ED50 in experiment [2] stood at 11 mg/kg; in [3] it was 0.89 mg/kg.
As to `O=C1N(COCc2ccccc2)CN(c2ccccc2)C12CCN(CCCN(c1ccc(F)cc1)c1ccc(F)cc1)CC2`, the minimal effective dose in experiment [1] turned out to be 100 mg/kg. In addition, the ED50 in experiment [3] is greater than 16 mg/kg.
For `O=C1NCN(c2ccc(Cl)cc2)C12CCN(CCCN(c1ccc(F)cc1)c1ccc(F)cc1)CC2` the same measures were 30 mg/kg and 2 mg/kg.
Turning to `O=C1NCN(c2ccccc2)C12CCN(CCCN(c1ccc(F)cc1)c1ccc(F)cc1)CC2`, the ED50 in experiment [9] was 30 mg/kg; in [13], 2.8 mg/kg; in experiment [14] it was 1.7 mg/kg; in experiment [2], 81 mg/kg. Also, the IC50 – broadly, the concentration needed to halve the response being measured – in experiment [10] is recorded as greater than 1000 nM; in experiment [12] it was greater than 100 nM. The values for the minimal effective dose in experiment [11] and in experiment [1] were 2.5 mg/kg and 5 mg/kg, respectively.
Consider `COc1ccc(N2CNC(=O)C23CCN(CCCN(c2ccc(F)cc2)c2ccc(F)cc2)CC3)cc1`, for which the minimal effective dose in [1] is 30 mg/kg. For the same compound, the ED50 in [3] is greater than 16 mg/kg.
On to `CN1CCN(C2=Nc3cc(Cl)ccc3Nc3ccccc32)CC1` [CLOZAPINE], for which the ED50 is greater than 50 mg/kg in [4], 4.1 mg/kg in experiment [5], 133 mg/kg in [7] and 14.4 mg/kg in [8]. In addition, the values for the minimal effective dose in experiment [1] and in [6] were 10 mg/kg and greater than 30 mg/kg, respectively.
Take `CC(=O)OCN1CN(c2ccccc2)C2(CCN(CCCN(c3ccc(F)cc3)c3ccc(F)cc3)CC2)C1=O`: the minimal effective dose in [1] was less than 10 mg/kg. The ED50 came to 17 mg/kg in experiment [2] and 1.03 mg/kg in experiment [3].
As to `CN1CN(c2cccc(C(F)(F)F)c2)C2(CCN(CCCN(c3ccc(F)cc3)c3ccc(F)cc3)CC2)C1=O`, the minimal effective dose in experiment [1] worked out at 30 mg/kg. In [3], the ED50 is greater than 16 mg/kg.
With `CN1CN(c2ccccc2)C2(CCN(CCCN(c3ccc(F)cc3)c3ccc(F)cc3)CC2)C1=O`, the minimal effective dose in [1] is no more than 10 mg/kg. Further, the ED50 in [2] came to 33 mg/kg; in experiment [3], 2.84 mg/kg.
As to `CC(C)c1ccc(N2CNC(=O)C23CCN(CCCN(c2ccc(F)cc2)c2ccc(F)cc2)CC3)cc1`, the minimal effective dose in [1] was greater than 100 mg/kg.
In [3], `O=C1NCN(c2ccccc2F)C12CCN(CCCN(c1ccc(F)cc1)c1ccc(F)cc1)CC2` came in with an ED50 greater than 16 mg/kg.
For the compound `CN(C)CCCN1CN(c2ccccc2)C2(CCN(CCCN(c3ccc(F)cc3)c3ccc(F)cc3)CC2)C1=O`, the ED50 amounted to 200 mg/kg in experiment [2] and 16 mg/kg in [3].
On to `O=C1NCN(c2cccc(C(F)(F)F)c2)C12CCN(CCCN(c1ccc(F)cc1)c1ccc(F)cc1)CC2`, for which the minimal effective dose in [1] was greater than 100 mg/kg.
